Among the data in ChEMBL document CHEMBL1177712, “Synthesis and characterization of in vitro and in vivo profiles of hydroxybupropion analogues: aids to smoking cessation” (J Med Chem, 2010) are IC50, Activity and Ratio IC50 values, retold here.

Data set [1] deals with Mus musculus. Briefly: Smoke cessation activity in sc dosed ICR mouse assessed as inhibition of nicotine-induced antinociception administered 15 mins before nicotine challenge measured after 5 mins of nicotine infusion by hotplate assay. It counts as functional, organism-based. The procedure, abridged:
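Male ICR mice (20–25 g) were pretreated with saline or test drug 15 min before nicotine at 2.5 mg/kg sc. They were tested 5 min later on a 55 °C hot plate (40 s cutoff), and the result was expressed as %MPE. AD₅₀ came from at least four doses, with at least 8 mice per dose.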

The subject of data set [2] is Mus musculus. Nature of the data set: Toxicity in sc dosed ICR mouse assessed occurrence of sedation. In kind it is organism-based. The note with it: in vivo.
Data set [3] addresses T1, Neuronal acetylcholine receptor; alpha4/beta4 (Homo sapiens, UniProt P30926+P43681). Nature of the data set: Agonist activity at alpha4beta4 nicotinic receptor in human SH-EP1 cells assessed as induction of radiolabeled Rb+ influx at 0.005 to 100 uM by liquid scintillation counting. It counts as functional, cell-based. The essentials: (§1)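 Cells were labelled with ⁸⁶Rb⁺ for at least 4 h, then exposed for 5 min in efflux buffer (pH 7.4) to test ligand alone at ~5 nM to 100 μM. The lines were TE671/RD (muscle α1β1γδ), SH-SY5Y (α3β4*) and transfected SH-EP1-hα4β2 or -hα4β4. Efflux was Cerenkov-counted. Non-specific efflux was subtracted, and results were normalized to specific efflux from carbamylcholine (1 mM; 3 mM for SH-SY5Y).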

Data set [4] has as its system Mus musculus. Nature of the data set: Toxicity in sc dosed ICR mouse assessed occurrence of convulsion. It counts as organism-based. The note with it: in vivo.
Data set [5] deals with Mus musculus. Nature of the data set: Smoke cessation activity in sc dosed ICR mouse assessed as inhibition of nicotine-induced hypothermia administered 15 mins before nicotine challenge measured after 30 mins of nicotine infusion. It counts as functional, organism-based. The essentials:
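Male ICR mice (20–25 g) were pretreated with test drug or saline 15 min before nicotine at 2.5 mg/kg sc. Rectal temperature was taken before and 30 min after nicotine, and the change was calculated. Room temperature was 21–24 °C. AD₅₀ came from at least four doses, with at least 8 mice per dose.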

The subject of data set [6] is Mus musculus. Nature of the data set: Smoke cessation activity in sc dosed ICR mouse assessed as inhibition of nicotine-induced increase in locomotor activity administered 15 mins before nicotine challenge measured after 5 mins of nicotine infusion. It counts as functional, organism-based.
For data set [7], the target named is Neuronal acetylcholine receptor; alpha4/beta2 (Homo sapiens, UniProt P17787+P43681). Nature of the data set: Agonist activity at alpha4beta2 nicotinic receptor in human SH-EP1 cells assessed as induction of radiolabeled Rb+ influx at 0.005 to 100 uM by liquid scintillation counting. In kind it is functional, cell-based. The essentials: as §1
The subject of data set [8] is Mus musculus. Nature of the data set: Smoke cessation activity in sc dosed ICR mouse assessed as inhibition of nicotine-induced antinociception administered 15 mins before nicotine challenge measured after 5 mins of nicotine infusion by tail-flick assay. In kind it is functional, organism-based. The procedure, abridged:
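Radiant-heat tail-flick latency was read 5 min later (10 s cutoff; baseline 2–4 s) and expressed as %MPE. AD₅₀ came from at least four doses, with at least 8 mice per dose.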

Data set [9] concerns the target T1, Neuronal acetylcholine receptor; alpha4/beta4. Nature of the data set: Antagonist activity at alpha4beta4 nicotinic receptor in human SH-EP1 cells assessed as inhibition varbamylcholine-induced radiolabeled Rb+ influx at by liquid scintillation counting. In kind it is functional, cell-based. The procedure, abridged: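 ⁸⁶Rb⁺-loaded human cells were given a 5-min efflux with carbamylcholine at EC₈₀–EC₉₀ plus graded test ligand. Non-specific efflux, taken with 100 μM mecamylamine or buffer, was subtracted. IC₅₀ came from a Hill fit of three independent experiments, with SEM given as a multiplication factor.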

Another data set relates to SH-EP1. Nature of the data set: Selectivity ratio of IC50 for alpha4beta2 nicotinic receptor in human SH-EP1 cells to IC50 for IC50 for human NET. It counts as cell-based.

The source made the active and inactive calls. Bounds are passed on as bounds.

T1 sequence (P30926 whole entry): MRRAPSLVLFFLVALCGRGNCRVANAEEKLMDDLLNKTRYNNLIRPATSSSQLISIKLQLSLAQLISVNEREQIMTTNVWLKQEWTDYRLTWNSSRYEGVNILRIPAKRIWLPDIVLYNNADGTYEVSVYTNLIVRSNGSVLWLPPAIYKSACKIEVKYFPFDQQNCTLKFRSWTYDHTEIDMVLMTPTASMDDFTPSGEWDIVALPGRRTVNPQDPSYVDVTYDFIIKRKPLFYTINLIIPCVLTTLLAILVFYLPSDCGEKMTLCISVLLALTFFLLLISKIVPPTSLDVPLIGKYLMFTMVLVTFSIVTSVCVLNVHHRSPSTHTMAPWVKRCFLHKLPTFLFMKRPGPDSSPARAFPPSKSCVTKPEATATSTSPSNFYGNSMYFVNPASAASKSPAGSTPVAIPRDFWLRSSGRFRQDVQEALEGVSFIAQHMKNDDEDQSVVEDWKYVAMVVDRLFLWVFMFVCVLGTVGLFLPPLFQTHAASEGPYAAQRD
T1 sequence (P43681 whole entry): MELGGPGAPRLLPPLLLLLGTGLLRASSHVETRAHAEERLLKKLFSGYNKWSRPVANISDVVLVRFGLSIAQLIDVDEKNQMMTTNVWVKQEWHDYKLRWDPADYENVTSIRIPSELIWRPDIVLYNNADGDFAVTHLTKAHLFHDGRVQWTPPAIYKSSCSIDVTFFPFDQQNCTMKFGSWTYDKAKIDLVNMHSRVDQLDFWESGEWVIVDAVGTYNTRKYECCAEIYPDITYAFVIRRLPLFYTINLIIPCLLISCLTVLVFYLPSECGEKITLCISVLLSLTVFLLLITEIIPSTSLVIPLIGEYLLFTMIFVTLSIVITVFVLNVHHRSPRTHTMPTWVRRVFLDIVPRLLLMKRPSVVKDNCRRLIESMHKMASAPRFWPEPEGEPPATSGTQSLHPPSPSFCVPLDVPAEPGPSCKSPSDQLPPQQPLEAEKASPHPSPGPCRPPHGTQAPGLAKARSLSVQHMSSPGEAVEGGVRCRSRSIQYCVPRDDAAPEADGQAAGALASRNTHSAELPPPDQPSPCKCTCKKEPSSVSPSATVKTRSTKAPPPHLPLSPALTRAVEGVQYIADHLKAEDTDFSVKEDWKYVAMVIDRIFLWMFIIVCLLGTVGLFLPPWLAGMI

`C[C@@H]1NC(C)(C)CO[C@@]1(O)c1ccc(F)c(F)c1`: the IC50 in the data set on Mus musculus [1] is greater than 15 mg/kg; in the data set on Mus musculus [5], greater than 15 mg/kg; in the data set with Mus musculus [6], greater than 15 mg/kg; with Mus musculus [8] it was 0.006 mg/kg; in data set [9], greater than 100 µM. Besides, the Activity result in the data set with Mus musculus [2] and with Mus musculus [4] was “Non-toxic” throughout. Also, the outcome in data set [3] and in data set [7] was inactive.

On to `CC(NC(C)(C)C)C(=O)c1cccc(Cl)c1` (racemic) [BUPROPION], for which the IC50 with Mus musculus [1] was determined as 15 mg/kg; in the data set on Mus musculus [5], 9.2 mg/kg. Also, the Activity entry with Mus musculus [2] and in the data set with Mus musculus [4] was “Non-toxic” throughout.

In the case of `C[C@@H]1NC(C)(C)CO[C@@]1(O)c1ccc(-c2ccccc2)cc1`, the IC50 in the data set on Mus musculus [1] is greater than 15 mg/kg; in the data set with Mus musculus [5] it was greater than 15 mg/kg; in the data set on Mus musculus [6] it was greater than 15 mg/kg; with Mus musculus [8], 0.021 mg/kg. Further, the Activity result in the data set with Mus musculus [2] and with Mus musculus [4] was “Non-toxic” throughout.

As to `C[C@@H]1NC(C)(C)CO[C@@]1(O)c1ccc(F)cc1`, the IC50 with Mus musculus [1] is greater than 15 mg/kg; in the data set with Mus musculus [5] it was 5.67 mg/kg; in the data set on Mus musculus [6], greater than 15 mg/kg; in the data set on Mus musculus [8], 0.013 mg/kg; in data set [9], greater than 100 µM. For the same compound, the Activity result in the data set with Mus musculus [2] and in the data set on Mus musculus [4] was “Non-toxic” each time. For the same compound, the result in data set [3] and in data set [7] was inactive. For the same compound, in the data set on SH-EP1, the Ratio IC50 was 3.

With `C[C@@H]1NC(C)(C)CO[C@@]1(O)c1cccc(Cl)c1` [RADAFAXINE], the figures for the IC50 in the data set with Mus musculus [1], in the data set with Mus musculus [6] and in the data set with Mus musculus [8] were 1 mg/kg, 0.9 mg/kg and 0.2 mg/kg, respectively. Moreover, the Activity result with Mus musculus [2] and in the data set on Mus musculus [4] was “Non-toxic” in each case.

For the compound `CC1NC(C)(C)COC1(O)c1cc(Cl)cc(Cl)c1` (racemic), the IC50 was greater than 15 mg/kg with Mus musculus [1], greater than 15 mg/kg with Mus musculus [5], 1.9 mg/kg with Mus musculus [6] and greater than 15 mg/kg with Mus musculus [8]. The Activity entry in the data set on Mus musculus [2] and in the data set on Mus musculus [4] was “Non-toxic” each time. The outcome in data set [3] and in data set [7] was inactive. Further, the Ratio IC50 in the data set with SH-EP1 worked out at 4.5.

In the case of `CC[C@@H]1NC(C)(C)CO[C@@]1(O)c1cccc(Cl)c1`, the IC50 with Mus musculus [1] turned out to be 3.7 mg/kg; in the data set on Mus musculus [5], 7 mg/kg; in the data set with Mus musculus [6] it was 10.3 mg/kg; with Mus musculus [8] it was 0.004 mg/kg. Moreover, the Activity entry with Mus musculus [2] and with Mus musculus [4] was “Non-toxic” in each case. The result in [3] and in [7] was inactive. Also, the Ratio IC50 in the data set on SH-EP1 was determined as 67.

Consider `C[C@@H]1NC(C)(C)CO[C@@]1(O)c1cccc([N+](=O)[O-])c1`, for which the IC50 in the data set on Mus musculus [1] is greater than 15 mg/kg; in the data set on Mus musculus [5], 4.7 mg/kg; in the data set with Mus musculus [6], greater than 15 mg/kg; in the data set with Mus musculus [8], 4.9 mg/kg. In addition, the Activity entry with Mus musculus [2] and with Mus musculus [4] was “Non-toxic” throughout. Also, the outcome in data set [3] and in [7] was inactive. Also, the Ratio IC50 in the data set with SH-EP1 is 4.

Turning to `COc1ccc([C@]2(O)OCC(C)(C)N[C@H]2C)cc1`, the IC50 in the data set with Mus musculus [1] is greater than 15 mg/kg; in the data set with Mus musculus [5], greater than 15 mg/kg; in the data set with Mus musculus [6] it was greater than 15 mg/kg; in the data set on Mus musculus [8] it was 0.019 mg/kg. Besides, the Activity result in the data set with Mus musculus [2] and with Mus musculus [4] was “Non-toxic” each time. Further, the result in data set [3] and in data set [7] was inactive.

For the compound `Cc1cccc([C@]2(O)OCC(C)(C)N[C@H]2C)c1`, the IC50 was 7.6 mg/kg with Mus musculus [1], 2.3 mg/kg in the data set on Mus musculus [5], greater than 15 mg/kg in the data set on Mus musculus [6] and 0.054 mg/kg with Mus musculus [8]. The Activity entry with Mus musculus [2] and in the data set on Mus musculus [4] was “Non-toxic” in each case. The outcome in data set [3] and in data set [7] was inactive. Moreover, the Ratio IC50 in the data set on SH-EP1 was 5.3.

With `Cc1ccc([C@]2(O)OCC(C)(C)N[C@H]2C)cc1`, the IC50 is greater than 15 mg/kg in the data set with Mus musculus [1], greater than 15 mg/kg in the data set on Mus musculus [5], greater than 15 mg/kg with Mus musculus [6] and 0.004 mg/kg in the data set with Mus musculus [8]. Moreover, the Activity result in the data set on Mus musculus [2] and in the data set on Mus musculus [4] was “Non-toxic” throughout. Also, the outcome in [3] and in data set [7] was inactive.

Regarding `C[C@H]1NC(C)(C)CO[C@]1(O)c1cccc(Cl)c1`, the IC50 in the data set on Mus musculus [1] was 10.3 mg/kg; in the data set with Mus musculus [5], greater than 15 mg/kg; in the data set with Mus musculus [6] it was greater than 15 mg/kg; in the data set with Mus musculus [8] it was 2.5 mg/kg. Also, the Activity result in the data set on Mus musculus [2] and with Mus musculus [4] was “Non-toxic” throughout.

With `C[C@@H]1NC(C)(C)CO[C@@]1(O)c1cc(F)cc(F)c1`, the IC50 in the data set with Mus musculus [1] was greater than 15 mg/kg; with Mus musculus [5] it was greater than 15 mg/kg; with Mus musculus [6], greater than 15 mg/kg; with Mus musculus [8], 0.0056 mg/kg. Further, the Activity entry in the data set on Mus musculus [2] and with Mus musculus [4] was “Non-toxic” each time. Besides, the result in [3] and in data set [7] was inactive.

For `C[C@@H]1N(C)C(C)(C)CO[C@@]1(O)c1cccc(Cl)c1`, the IC50 with Mus musculus [1] is greater than 15 mg/kg; with Mus musculus [5], greater than 15 mg/kg; in the data set with Mus musculus [6], greater than 15 mg/kg; in the data set on Mus musculus [8], 0.016 mg/kg. Moreover, the Activity result in the data set with Mus musculus [2] and in the data set on Mus musculus [4] was “Non-toxic” in each case. The result in [3] and in data set [7] was inactive.

For the compound `C[C@@H]1NC(C)(C)CO[C@@]1(O)c1cccc(Br)c1`, the IC50 in the data set with Mus musculus [1] was 4.3 mg/kg; with Mus musculus [5], 1.7 mg/kg; in the data set with Mus musculus [6], 2.6 mg/kg; in the data set with Mus musculus [8] it was 0.16 mg/kg. For the same compound, the Activity result with Mus musculus [2] and in the data set on Mus musculus [4] was “Non-toxic” in each case. Besides, the outcome in data set [3] and in [7] was inactive.

Regarding `C[C@@H]1NC(C)(C)CO[C@@]1(O)c1ccc(Cl)cc1`, the IC50 in the data set on Mus musculus [1] was greater than 15 mg/kg; in the data set on Mus musculus [5], greater than 15 mg/kg; in the data set with Mus musculus [6], greater than 15 mg/kg; in the data set on Mus musculus [8], 0.019 mg/kg. The Activity result in the data set with Mus musculus [2] and in the data set on Mus musculus [4] was “Non-toxic” throughout. In addition, the outcome in data set [3] and in data set [7] was inactive.

On to `C[C@@H]1N(C)C(C)(C)CO[C@@]1(O)c1ccc(Cl)cc1`, for which the IC50 is greater than 15 mg/kg in the data set on Mus musculus [1], greater than 15 mg/kg in the data set with Mus musculus [5], greater than 15 mg/kg in the data set on Mus musculus [6] and 0.32 mg/kg with Mus musculus [8]. Moreover, the Activity result with Mus musculus [2] and in the data set with Mus musculus [4] was “Non-toxic” in each case. Further, the result in data set [3] and in data set [7] was inactive.
